# Laboratory results taken from ChEMBL document CHEMBL1125096, “Synthesis and antitumor activity of 9-[(carbamoyloxy)alkyl]anthracyclines: a novel class of anthracycline derivatives” (1990).
# Columns and labels:
# Type in all cases: functional, Mus musculus
# L1210 (1565) [1] = experiment: Antitumor activity against L-1210 leukemia cell line in BDF1 mice after injecting 0.5 mg/kg intraperitoneal dose
# Method in brief: (§1)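 Female BDF1 mice, five per dose group, inoculated ip with 10^5 viable L-1210 ascites cells. Dosing started the same day: ip, daily, five times a week for 4 weeks or until death. Vehicle was aqueous solution, or propylene glycol suspension if insoluble. Efficacy is expressed as T/C, the ratio of mean survival time of treated to untreated control mice. Survivors at 4 weeks counted as long-term.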
# L1210 (1565) [2] = experiment: Antitumor activity against L-1210 leukemia cell line in BDF1 mice after injecting 2 mg/kg intraperitoneal dose; method in brief: as §1
# L1210 (1565) [3] = experiment: Antitumor activity against L-1210 leukemia cell line in BDF1 mice after injecting 0.05 mg/kg intraperitoneal dose; method in brief: as §1
# L1210 (1565) [4] = experiment: Antitumor activity against L-1210 leukemia cell line in BDF1 mice after injecting 4 mg/kg intraperitoneal dose; method in brief: as §1
# L1210 (1565) [5] = experiment: Antitumor activity against L-1210 leukemia cell line in BDF1 mice after injecting 1 mg/kg intraperitoneal dose; method in brief: as §1
# L1210 (1565) [6] = experiment: Antitumor activity against L-1210 leukemia cell line in BDF1 mice after injecting 16 mg/kg intraperitoneal dose; method in brief: as §1
# L1210 (1565) [7] = experiment: Antitumor activity against L-1210 leukemia cell line in BDF1 mice after injecting 0.125 mg/kg intraperitoneal dose; method in brief: as §1
# L1210 (1565) [8] = experiment: Antitumor activity against L-1210 leukemia cell line in BDF1 mice after injecting 0.25 mg/kg intraperitoneal dose; method in brief: as §1
smiles,measurement,setting,value
COc1cccc2c1C(=O)c1c(O)c3c(c(O)c1C2=O)C[C@@](O)(C(C)=O)C[C@@H]3O[C@H]1C[C@H](N)[C@H](O)[C@H](C)O1.Cl [DAUNORUBICIN HYDROCHLORIDE],T/C,L1210 (1565) [1],290%
CC1OC(O[C@H]2C[C@](O)(COC(=O)Nc3ccc(Cl)cc3)Cc3c(O)c4c(c(O)c32)C(=O)c2ccccc2C4=O)CC(N)C1O.Cl (some centres undefined),T/C,L1210 (1565) [2],370%
COc1cccc2c1C(=O)c1c(O)c3c(c(O)c1C2=O)C[C@@](O)(C(=O)CO)C[C@@H]3O[C@H]1C[C@H](N)[C@H](O)[C@H](C)O1.Cl [DOXORUBICIN HYDROCHLORIDE],T/C,L1210 (1565) [2],330%
CC(=O)[C@]1(O)Cc2c(O)c3c(c(O)c2[C@@H](O[C@H]2C[C@@H](N)[C@H](O)[C@H](C)O2)C1)C(=O)c1ccccc1C3=O.Cl,T/C,L1210 (1565) [3],230%
CO[C@H]1[C@H](N)C[C@H](O[C@H]2C[C@](O)(COC(=O)Nc3ccccc3)Cc3c(O)c4c(c(O)c32)C(=O)c2ccccc2C4=O)O[C@H]1C.Cl (stereo in doubt; 19),T/C,L1210 (1565) [2]; 2 mg/kg,230%
CNC(=O)OC[C@]1(O)Cc2c(O)c3c(c(O)c2[C@@H](OC2CC(N)C(O)C(C)O2)C1)C(=O)c1ccccc1C3=O.Cl (some centres undefined),T/C,L1210 (1565) [4],280%
CC1OC(O[C@H]2C[C@](O)([C@@H](C)OC(=O)Nc3ccccc3)Cc3c(O)c4c(c(O)c32)C(=O)c2ccccc2C4=O)CC(N)C1O.Cl (some centres undefined),T/C,L1210 (1565) [5],280%
CC1OC(O[C@H]2C[C@](O)(COC(=O)Nc3ccc([N+](=O)[O-])cc3)Cc3c(O)c4c(c(O)c32)C(=O)c2ccccc2C4=O)CC(N)C1O.Cl (some centres undefined),T/C,L1210 (1565) [4],210%
C[C@@H]1O[C@@H](O[C@H]2C[C@](O)(COC(=O)Nc3ccccc3)Cc3c(O)c4c(c(O)c32)C(=O)c2ccccc2C4=O)C[C@@H](N)[C@@H]1O.Cl (stereo in doubt; 8a),T/C,L1210 (1565) [2]; 2 mg/kg,380%
CC1OC(O[C@H]2C[C@](O)(COC(=O)Nc3ccccc3)Cc3c(O)c4c(c(O)c32)C(=O)c2ccccc2C4=O)CC(N)C1OCc1ccccc1.Cl (some centres undefined),T/C,L1210 (1565) [6],470%
C[C@@H]1OC(O[C@H]2C[C@](O)([C@H](C)OC(=O)Nc3ccccc3)Cc3c(O)c4c(c(O)c32)C(=O)c2ccccc2C4=O)C[C@H](N)[C@H]1O.Cl (some centres undefined),T/C,L1210 (1565) [7],400%
C[C@H]1C[C@H](N)C[C@H](O[C@H]2C[C@](O)(COC(=O)Nc3ccccc3)Cc3c(O)c4c(c(O)c32)C(=O)c2ccccc2C4=O)O1.Cl,T/C,L1210 (1565) [2],500%
COc1ccc(NC(=O)OC[C@]2(O)Cc3c(O)c4c(c(O)c3[C@@H](OC3CC(N)C(O)C(C)O3)C2)C(=O)c2ccccc2C4=O)cc1.Cl (some centres undefined),T/C,L1210 (1565) [2],230%
C[C@@H]1OC(O[C@H]2C[C@](O)([C@@H](C)OC(=O)Nc3ccccc3)Cc3c(O)c4c(c(O)c32)C(=O)c2ccccc2C4=O)C[C@H](N)[C@@H]1O.Cl (some centres undefined),T/C,L1210 (1565) [8],420%
